Results taken from ChEMBL document CHEMBL4402601, “Discovery of a Silicon-Containing Pan-Genotype Hepatitis C Virus NS5A Inhibitor” (J Med Chem, 2020).

How the values were obtained:
[1] = Drug distribution in mouse plasma at 10 mg/kg, po incubated for 24 hrs by UPLC-MS/MS analysis; assay type: ADME, organism-based
Procedure, shortened: (§1)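 Oral dosing in mice and rats; compound measured in plasma and liver by UPLC-MS/MS at each time point, n = 3 (mean ± SD). LPR is mean liver concentration divided by mean plasma concentration.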

Hepatitis C virus [2] = experiment: Antiviral activity against Hepatitis C virus subtype 3a subgenomic replicon expressing NS5A infected in human HuH7 cells assessed as reduction in viral replication incubated for 3 days by luciferase reporter gene assay; assay type: functional, organism-based, Hepacivirus hominis; conditions: Huh-7, 72 h
Procedure, shortened: (§2)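 HCV replicon cell assay; inhibition of replication read as decrease in luciferase signal. Percent inhibition computed at each compound concentration; EC50 (pM) from nonlinear regression fit to a 4-parameter logistic equation. Values are means of triplicate wells, with each experiment run at least twice.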

Hepatitis C virus [3] = experiment: Antiviral activity against Hepatitis C virus subtype 1a H77 subgenomic replicon expressing NS5A Q30K mutant infected in human HuH7 cells assessed as reduction in viral replication incubated for 3 days by luciferase reporter gene assay; assay type: functional, organism-based, Hepacivirus hominis; conditions: subtype 1a H77, Huh-7, 72 h
Procedure, shortened: (§3)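 NS5A resistance-associated variants introduced into GT1a-H77 or GT1b-Con1 replicons. In transient assays, each variant replicon was electroporated into a Huh-7-derived cell line. Inhibition measured as drop in luciferase signal. Percent inhibition computed per concentration; EC50 from 4-parameter logistic nonlinear fit. Fold resistance is variant EC50 relative to the matching reference replicon.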

[4] = Cytotoxicity against human HuH7 cells assessed as reduction in cell viability incubated for 3 days by luciferase reporter gene assay; assay type: cell-based, Huh-7
[5] = Toxicity in mouse assessed as effect on hematological parameters at 300 mg/kg, po administered for 14 days and measured on day 14; assay type: organism-based; conditions: in vivo, 336 h
Procedure, shortened: (§4)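 Mice randomised after acclimation into two groups of 5 males and 5 females. Compound at 300 mg/kg or vehicle alone given once daily by oral gavage for 14 days. Clinical signs observed daily. Body weight and food intake recorded on day 1, then twice weekly. Animals killed after the 14th dose.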

[6] = Drug distribution in mouse liver at 10 mg/kg, po incubated for 3 hrs by UPLC-MS/MS analysis; assay type: ADME, organism-based; conditions: read-out: Drug uptake; procedure, shortened: as §1
Hepatitis C virus [7] = experiment: Antiviral activity against Hepatitis C virus subtype 1a H77 subgenomic replicon expressing NS5A Q30E mutant infected in human HuH7 cells assessed as reduction in viral replication incubated for 3 days by luciferase reporter gene assay; assay type: functional, organism-based, Hepacivirus hominis; conditions: subtype 1a H77, Huh-7, 72 h; procedure, shortened: as §3
[8] = Toxicity in mouse assessed as increase in cholesterol level at 300 mg/kg, po administered for 14 days and measured on day 14; assay type: organism-based; conditions: in vivo, 336 h; procedure, shortened: as §4
Hepatitis C virus [9] = experiment: Antiviral activity against Hepatitis C virus subtype 1a H77 subgenomic replicon expressing NS5A M28T mutant infected in human HuH7 cells assessed as reduction in viral replication incubated for 3 days by luciferase reporter gene assay; assay type: functional, organism-based, Hepacivirus hominis; conditions: subtype 1a H77, Huh-7, 72 h; procedure, shortened: as §3
Hepatitis C virus [10] = experiment: Resistance index, ratio of EC50 for Hepatitis C virus subtype 1a H77 subgenomic replicon expressing NS5A Y93C mutant infected in human HuH7 cells to EC50 for Hepatitis C virus subtype 1a H77 subgenomic replicon expressing NS5A infected in human HuH7 cells; assay type: functional, Hepacivirus hominis
Hepatitis C virus [11] = experiment: Resistance index, ratio of EC50 for Hepatitis C virus subtype 1b Con1 subgenomic replicon expressing NS5A L31W mutant infected in human HuH7 cells to EC50 for Hepatitis C virus subtype 1b Con1 subgenomic replicon expressing NS5A infected in human HuH7 cells; assay type: functional, Hepacivirus hominis
Hepatitis C virus [12] = experiment: Antiviral activity against Hepatitis C virus subtype 6a subgenomic replicon expressing NS5A infected in human HuH7 cells assessed as reduction in viral replication incubated for 3 days by luciferase reporter gene assay; assay type: functional, organism-based, Hepacivirus hominis; conditions: Huh-7, 72 h; procedure, shortened: as §2
[13] = Drug distribution in rat liver at 10 mg/kg, po incubated for 0.5 hrs by UPLC-MS/MS analysis; assay type: ADME, organism-based; conditions: read-out: Drug uptake; procedure, shortened: as §1
[14] = Ratio of drug distribution in rat liver to drug distribution in rat plasma measured after 3 hrs by UPLC-MS/MS analysis; assay type: ADME, cell-free; procedure, shortened: as §1
[15] = Tmax in dog at 5 mg/kg, po by UPLC-MS/MS analysis; assay type: ADME, organism-based, Canis lupus familiaris; conditions: in vivo
Hepatitis C virus [16] = experiment: Antiviral activity against Hepatitis C virus subtype 1a H77 subgenomic replicon expressing NS5A L31M mutant infected in human HuH7 cells assessed as reduction in viral replication incubated for 3 days by luciferase reporter gene assay; assay type: functional, organism-based, Hepacivirus hominis; conditions: subtype 1a H77, Huh-7, 72 h; procedure, shortened: as §3
Hepatitis C virus [17] = experiment: Antiviral activity against Hepatitis C virus subtype 1b Con1 subgenomic replicon expressing NS5A infected in human HuH7 cells assessed as reduction in viral replication incubated for 3 days by luciferase reporter gene assay; assay type: functional, organism-based, Hepacivirus hominis; conditions: subtype 1b Con1, Huh-7, 72 h; procedure, shortened: as §2
[18] = Drug distribution in rat plasma at 10 mg/kg, po incubated for 8 hrs by UPLC-MS/MS analysis; assay type: ADME, organism-based; procedure, shortened: as §1
[19] = Tmax in mouse at 10 mg/kg, po by UPLC-MS/MS analysis; assay type: ADME, organism-based; conditions: in vivo
Procedure, shortened: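 Mice fasted overnight, given a single 10 mg/kg oral dose in 2:2:96 (v/v) alcohol:Tween 80:glucose injection. Plasma concentrations measured by UPLC-MS/MS.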

Hepatitis C virus [20] = experiment: Resistance index, ratio of EC50 for Hepatitis C virus subtype 1a H77 subgenomic replicon expressing NS5A Y93N mutant infected in human HuH7 cells to EC50 for Hepatitis C virus subtype 1a H77 subgenomic replicon expressing NS5A infected in human HuH7 cells; assay type: functional, Hepacivirus hominis
[21] = MRT in dog at 5 mg/kg, po by UPLC-MS/MS analysis; assay type: ADME, organism-based, Canis lupus familiaris; conditions: in vivo
Hepatitis C virus [22] = experiment: Antiviral activity against Hepatitis C virus subtype 1a H77 subgenomic replicon expressing NS5A Y93H mutant infected in human HuH7 cells assessed as reduction in viral replication incubated for 3 days by luciferase reporter gene assay; assay type: functional, organism-based, Hepacivirus hominis; conditions: subtype 1a H77, Huh-7, 72 h; procedure, shortened: as §3
[23] = AUC (0 to 48 hrs) in dog at 5 mg/kg, po by UPLC-MS/MS analysis; assay type: ADME, organism-based, Canis lupus familiaris; design: time < 48 hr, dose 5 mg/kg, route oral; conditions: in vivo
[24] = Drug distribution in rat liver at 10 mg/kg, po incubated for 8 hrs by UPLC-MS/MS analysis; assay type: ADME, organism-based; conditions: read-out: Drug uptake; procedure, shortened: as §1
Hepatitis C virus [25] = experiment: Resistance index, ratio of EC50 for Hepatitis C virus subtype 1a H77 subgenomic replicon expressing NS5A Q30K mutant infected in human HuH7 cells to EC50 for Hepatitis C virus subtype 1a H77 subgenomic replicon expressing NS5A infected in human HuH7 cells; assay type: functional, Hepacivirus hominis
Hepatitis C virus [26] = experiment: Antiviral activity against Hepatitis C virus subtype 1b Con1 replicon expressing NS5A Y93H mutant infected in human HuH7 cells assessed as reduction in viral replication incubated for 3 days by luciferase reporter gene assay; assay type: functional, organism-based, Hepacivirus hominis; conditions: subtype 1b Con1, Huh-7, 72 h; procedure, shortened: as §3
Hepatitis C virus [27] = experiment: Resistance index, ratio of EC50 for Hepatitis C virus subtype 1a H77 subgenomic replicon expressing NS5A M28T mutant infected in human HuH7 cells to EC50 for Hepatitis C virus subtype 1a H77 subgenomic replicon expressing NS5A infected in human HuH7 cells; assay type: functional, Hepacivirus hominis
[28] = Volume of distribution in mouse at 2 mg/kg, iv by UPLC-MS/MS analysis; assay type: ADME, organism-based; conditions: in vivo
Procedure, shortened: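 Mice fasted overnight, given a single 2 mg/kg iv dose. Vehicle was the oral formulation (2:2:96 alcohol:Tween 80:glucose injection) diluted 2.5-fold with 10% glucose injection. Plasma concentrations measured by UPLC-MS/MS.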

Hepatitis C virus [29] = experiment: Resistance index, ratio of EC50 for Hepatitis C virus subtype 1b Con1 subgenomic replicon expressing NS5A L31V mutant infected in human HuH7 cells to EC50 for Hepatitis C virus subtype 1b Con1 subgenomic replicon expressing NS5A infected in human HuH7 cells; assay type: functional, Hepacivirus hominis

Work on `COC(=O)N[C@H](C(=O)N1CCC[C@H]1C(=O)Nc1ccc([C@@H]2CC[C@@H](c3ccc(NC(=O)[C@@H]4CCCN4C(=O)[C@@H](NC(=O)OC)[C@@H](C)OC)cc3)N2c2cc(F)c(N3CC[Si](C)(C)CC3)c(F)c2)cc1)[C@@H](C)OC` yielded a concentration at 24 h [1] of 58.6 ng/mL, an EC50 (Hepatitis C virus [2]) of 0.003 nM and an EC50 (Hepatitis C virus [3]) of 0.0375 nM. The CC50 at 72 h [4] was > 50000 nM, the Activity [5] was “Non-Toxic” and the concentration at 3 h [6] was 1580 ng/g. The EC50 (Hepatitis C virus [7]) was 0.216 nM, the Activity [8] was “Non-Toxic” and the EC50 (Hepatitis C virus [9]) was 0.00237 nM. The “Ratio EC50” value (Hepatitis C virus [10]) was >203, the “Ratio EC50” value (Hepatitis C virus [11]) was 11.4 and the EC50 (Hepatitis C virus [12]) was 0.017 nM. For the same compound, the concentration at 0.5 h [13] was 359 ng/g, the Kp at 3 h [14] was 5.2 and the Tmax [15] was 5.3 h. For the same compound, the EC50 (Hepatitis C virus [16]) was 0.0122 nM, the EC50 (Hepatitis C virus [17]) was 0.0017 nM and the concentration at 8 h [18] was 16.4 ng/mL. For the same compound, the Tmax [19] was 7.3 h, the “Ratio EC50” value (Hepatitis C virus [20]) was >203 and the MRT [21] was 17.5 h. For the same compound, the EC50 (Hepatitis C virus [22]) was > 1 nM, the AUC [23] was 8020 ng·h/mL and the concentration at 8 h [24] was 293 ng/g. The “Ratio EC50” value (Hepatitis C virus [25]) was 30.5, the EC50 (Hepatitis C virus [26]) was 0.0204 nM and the “Ratio EC50” value (Hepatitis C virus [27]) was 1.9. The Vd [28] was 1.56 L/kg and the “Ratio EC50” value (Hepatitis C virus [29]) was 2.3.
